This note sets out measurements from ChEMBL document CHEMBL1153229, “The first synthetic agonists of FFA2: Discovery and SAR of phenylacetamides as allosteric modulators” (Bioorg Med Chem Lett, 2010).

pIC50: −log10 of the molar value.

Data set [1] deals with T1, Free fatty acid receptor 2 (Homo sapiens, UniProt O15552).
T1 sequence (O15552 whole entry): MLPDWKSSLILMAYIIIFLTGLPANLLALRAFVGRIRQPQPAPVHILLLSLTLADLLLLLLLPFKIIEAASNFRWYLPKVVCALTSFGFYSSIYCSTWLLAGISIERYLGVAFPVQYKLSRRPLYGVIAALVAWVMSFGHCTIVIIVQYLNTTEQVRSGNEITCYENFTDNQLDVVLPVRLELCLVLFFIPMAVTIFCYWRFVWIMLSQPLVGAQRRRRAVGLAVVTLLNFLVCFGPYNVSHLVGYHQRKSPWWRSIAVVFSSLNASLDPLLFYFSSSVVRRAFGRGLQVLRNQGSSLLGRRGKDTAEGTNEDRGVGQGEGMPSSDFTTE
The experiment in a line: Agonist activity at human FFA2 receptor expressed in CHO cells assessed as inhibition of forskolin-induced cAMP production. The format is functional, cell-based. The method, boiled down:
(§1)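 Suspended cells, 10,000 per well, in Hank's balanced salt solution with 25 mM HEPES and 0.01% (w/v) BSA. Stimulated with forskolin (5 μM final) plus serially diluted test ligands, room temperature for 30 min. Antibody and lysis reagents then added, followed by overnight dark incubation with detection solution. Luminescence read (RLU). Efficacy expressed relative to acetate. Means of four experiments.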
(In general: Changes in cAMP serve as a functional read-out for many G protein-coupled receptors.)

Data set [2] concerns Rattus norvegicus. Nature of the data set: Clearance in Sprague-Dawley rat at 0.5 mg/kg, iv. The class given is ADME, organism-based. On the set-up: dose 0.5 mg/kg, route intravenous. The following applies: in vivo. In outline:
(§2)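 Male Sprague-Dawley rats dosed 0.5 mg/kg iv.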

The subject of data set [3] is Rattus norvegicus. The experiment in a line: AUC in Sprague-Dawley rat at 0.5 mg/kg, iv. The class given is ADME, organism-based, Plasma. Further details: dose 0.5 mg/kg, route intravenous. To be noted: in vivo. In outline:
as §2

Data set [4] can be described thus: Mean residence time in Sprague-Dawley rat at 0.5 mg/kg, iv. To be noted: in vivo. Further details: dose 0.5 mg/kg, route intravenous. The class given is ADME, organism-based. In outline:
as §2

Data set [5] can be described thus: Volume of distribution at steady state in Sprague-Dawley rat at 0.5 mg/kg, iv. The class given is ADME, organism-based. On the set-up: dose 0.5 mg/kg, route intravenous. The following applies: in vivo, read-out: Vdss. In outline:
as §2

Data set [6] has as its target T2, Free fatty acid receptor 2 (Homo sapiens) (UniProt O15552).
T2 sequence (whole entry): T1 sequence (O15552 whole entry)
Nature of the data set: Agonist activity at human FFA2 receptor expressed in CHO cells assessed as inhibition of forskolin-induced cAMP production relative to acetate. The format is functional, cell-based. In outline:
as §1

A short description of data set [7]: Metabolic stability in rat liver microsomes assessed as compound remaining after 30 mins. The class given is ADME, Microsome. To be noted: read-out: Stability. The method, boiled down:
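Incubated with rat liver microsomes; percent parent remaining at 30 min.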
(Microsomes from liver hold many membrane-bound enzymes, among them those of drug oxidation.)

Data set [8] in a line: Cmax in mouse at 5 mg/kg, po. Further details: dose 5 mg/kg, route oral. To be noted: in vivo. The format is ADME, organism-based.
Data set [9] can be described thus: AUC in mouse at 5 mg/kg, po. To be noted: plasma. On the set-up: dose 5 mg/kg, route oral. The format is ADME, organism-based.
Data set [10] in a line: Mean residence time in mouse at 5 mg/kg, po. The class given is ADME, organism-based. Further details: dose 5 mg/kg, route oral. To be noted: in vivo.
The nature of data set [11]: Tmax in mouse at 5 mg/kg, po. The class given is ADME, organism-based. On the set-up: dose 5 mg/kg, route oral. The following applies: in vivo.
Data set [12] addresses T3, Free fatty acid receptor 2 (Mus musculus) (UniProt Q8VCK6).
T3 sequence (whole entry): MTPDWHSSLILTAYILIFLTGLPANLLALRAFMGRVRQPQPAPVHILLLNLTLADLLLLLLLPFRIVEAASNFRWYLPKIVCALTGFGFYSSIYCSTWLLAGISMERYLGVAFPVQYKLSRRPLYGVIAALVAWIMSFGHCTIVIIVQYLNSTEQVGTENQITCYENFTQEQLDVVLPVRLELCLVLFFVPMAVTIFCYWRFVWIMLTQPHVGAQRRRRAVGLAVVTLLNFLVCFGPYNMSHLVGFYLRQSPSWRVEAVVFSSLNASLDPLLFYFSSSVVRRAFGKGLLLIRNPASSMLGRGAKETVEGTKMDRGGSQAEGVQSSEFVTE
Nature of the data set: Agonist activity at mouse FFA2 receptor expressed in CHO cells assessed as inhibition of forskolin-induced cAMP production. The format is functional, cell-based. In outline: as §1

The subject of a further data set is 3T3-L1. Nature of the data set: Inhibition of lipolysis in mouse 3T3L1 cells. The format is functional, cell-based. In outline: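 Lipolysis measured in 3T3L1 adipocytes across a concentration range of test compound. Sensitivity to pertussis toxin treatment also examined. Means of three experiments.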

Turning to `CC(C)[C@H](C(=O)Nc1ncc(Cl)s1)c1ccc(Cl)cc1`, in [1], the pIC50 (as a rule, the IC50 on a negative log10 scale, so that one unit is a factor of ten) is 6.15. The compound further gave a CL in the data set with Rattus norvegicus [2] of 33 mL/min/kg. In addition, the AUC (in general, the area under the concentration-time curve, a measure of exposure) in the data set with Rattus norvegicus [3] was determined as 0.249 µg·h/mL. Besides, the MRT – broadly, a mean duration of stay, worked out from the concentration-time curve – in data set [4] was found to be 4.2 h. Moreover, the Vd in data set [5] stood at 8.3 L/kg. Besides, the Efficacy in data set [6] was determined as 100%.
As for `CC(C)[C@H](C(=O)Nc1nccs1)c1ccc(Cl)cc1`, the pIC50 in data set [1] was 6.15. Moreover, in the data set on Rattus norvegicus [2], the CL was determined as 107 mL/min/kg. In addition, the results for the AUC (in the data set on Rattus norvegicus [3]; in [9]) were 0.079 µg·h/mL and 10 µg·h/mL, respectively. In data set [7], the remaining at 0.5 h was determined as 2%. Moreover, the MRT in data set [4] turned out to be 1.1 h; in data set [10] it was 1.8 h. Also, in data set [5], the Vd was 7 L/kg. Further, the Cmax (commonly the peak of the concentration-time curve) in [8] is 5 ng/mL. In data set [11], the Tmax (as a rule, the time at which the peak concentration occurs) came out at 1 h. Moreover, in [6], the Efficacy is 100%. Moreover, the Activity in [12] came to 1 µM. For the same compound, the inhibition result with 3T3-L1 was “Dose-dependent effect”.
In the case of `CC(C)(C)[C@H](C(=O)Nc1ncc(Cl)s1)c1ccc(Cl)cc1`, the pIC50 in [1] is 6.00. In the data set with Rattus norvegicus [2], the CL turned out to be 8 mL/min/kg. Also, the figures for the AUC (in the data set on Rattus norvegicus [3]; in [9]) were 1.03 µg·h/mL and 4550 µg·h/mL, respectively. For the same compound, the MRT is 9 h in [4] and 7.6 h in data set [10]. Further, the Vd in data set [5] is 4.4 L/kg. This compound also had a Cmax in data set [8] of 569 ng/mL. Also, the Tmax in data set [11] came to 2 h. Besides, in data set [6], the Efficacy stood at 97%.
In the case of `Cc1cnc(NC(=O)[C@H](c2ccc(Cl)cc2)C(C)C)s1`, the pIC50 in data set [1] is 6.10. For the same compound, the Efficacy in [6] is 99%. The Activity in data set [12] was 1.4 µM. In the data set with 3T3-L1, the inhibition entry was “Dose-dependent effect”.
On to `O=C(Nc1ncc(F)s1)[C@H](c1ccnc(Cl)c1)C1CC1`, for which the pIC50 in data set [1] was 4.80. The Efficacy in data set [6] worked out at 120%.
The corresponding values for `O=C(Nc1ncc(F)s1)[C@H](c1ccc(C(F)(F)F)cc1)C1CC1` are 5.96 and 108%.
For `CC(C)[C@H](C(=O)Nc1ncco1)c1ccc(Cl)cc1`, the pIC50 in data set [1] is 4.60. Besides, the Efficacy in data set [6] was determined as 92%.
As to `CC(C)C(C(=O)Nc1nccs1)c1ccc(Cl)cc1` (racemic), the pIC50 in data set [1] is 6.10. In addition, the Efficacy in [6] was determined as 98%.
The corresponding values for `CC(C)[C@H](C(=O)Nc1cnns1)c1ccc(Cl)cc1` are 4.24 and 48%.
For `CC(C)[C@H](C(=O)Nc1ccccn1)c1ccc(Cl)cc1`, the pIC50 in data set [1] is 5.85. In addition, the Efficacy in [6] amounted to 92%.
As to `CC(C)(C)[C@H](C(=O)Nc1ncc(-c2ccccc2)s1)c1ccc(Cl)cc1`, in data set [1], the pIC50 was 6.15. For the same compound, the CL in the data set on Rattus norvegicus [2] amounted to 5.33 mL/min/kg. Also, the AUC in the data set with Rattus norvegicus [3] came to 1.67 µg·h/mL; in [9] it was 18600 µg·h/mL. Besides, the values for the MRT in data set [4] and in data set [10] were 9.1 h and 9.2 h, respectively. In addition, in data set [5], the Vd is 2.7 L/kg. The Cmax in [8] stood at 1870 ng/mL. Further, the Tmax in [11] was 2 h. Besides, the Efficacy in [6] is 111%.
Turning to `CC(C)[C@H](C(=O)Nc1ccc(F)cn1)c1ccc(Cl)cc1`, the pIC50 in [1] is 5.89. For the same compound, the Efficacy in data set [6] came to 93%.
The corresponding values for `CC(C)[C@H](C(=O)NCc1ccccc1)c1ccc(Cl)cc1` are less than 4.00 and less than 30%.
The corresponding values for `CC(C)(C)[C@H](C(=O)Nc1ncc(C#N)s1)c1ccc(Cl)cc1` are 5.82 and 106%.
The corresponding values for `CC(C)C(C(=O)Nc1cnccn1)c1ccc(Cl)cc1` (racemic) are 5.24 and 115%.
For `CC(C)[C@H](C(=O)Nc1ncc(C#N)s1)c1ccc(Cl)cc1`, the pIC50 in data set [1] was 5.70. For the same compound, in data set [6], the Efficacy was found to be 105%.
The corresponding values for `CC(C)C(C(=O)O)c1ccc(Cl)cc1` (racemic) are less than 4.00 and less than 30%.
